Laboratory results reported in paper PMC10395004 (European journal of pharmaceutical sciences : official …, 2022).
Counter-ions that a name gives are not always drawn. Like-named read-outs stand apart in the source and are kept apart here. Blank lines part the entries; values can stand above or below the compound they belong to.

How the values were obtained:
[1] = type: in vivo, mice; conditions: for CL/F / Vd/F / AUC(0-t) / MRT last / MRT inf / half-life / Cmax / Tmax / increase of metabolite AUC by propranolol: DLX 12 mg/kg p.o.; for CL/F / Vd/F / AUC(0-inf) / AUC(0-t) / MRT last / MRT inf / half-life / Cmax / Tmax / increase of metabolite AUC by propranolol: plasma; for AUC(0-inf) / AUC(0-t) / MRT last / MRT inf / half-life / Cmax / Tmax: male, mouse, po, 12 mg/kg; for AUC(0-t): AUC0-t; for MRT last: MRT0-t; for MRT inf: MRT0-∞; for increase of metabolite AUC by propranolol: peak area
How it was run: (§1)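 16 h later they received DLX 12 mg/kg p.o. in 0.5% methyl cellulose. Tail-vein blood (heparin) was taken at 0–24 h (9 points) and spun to plasma. Plasma was methanol-precipitated with IS and run by LC-MS against a DLX standard curve. Parameters came from noncompartmental analysis; ratios were taken between group means.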

Cyp2d = type: in vivo, mice; conditions: male, mouse, plasma, po, 12 mg/kg
How it was run: as §1

[2] = type: in vivo, mice
[3] = Cyp1a2-KO mice, Cyp2d+I (propranolol 30 mg/kg 16 h before)
[4] = Cyp1a2-KO mice, control (vehicle)
[5] = WT mice, Cyp2d+I (propranolol 30 mg/kg 16 h before)
[6] = Cyp1a2-KO, Cyp1a2-KO mice, Cyp2d+I (propranolol 30 mg/kg 16 h before)
[7] = Cyp1a2-KO, Cyp1a2-KO mice, control (vehicle)
[8] = KO + control compared with WT + control, not statistically significant
[9] = KO + inhibitor compared to KO + control
[10] = WT + inhibitor compared to WT + control

AUC0-t ratio Cyp2d+I/Control ([1]; Cyp1a2-KO mice): 2.29 | AUC0-∞ ratio Cyp2d+I/Control ([1]; Cyp1a2-KO mice): 2.26 | CL/F ratio Cyp2d+I/Control ([1]; Cyp1a2-KO mice): 0.40 | Cmax ratio Cyp2d+I/Control ([1]; Cyp1a2-KO mice): 3.95 | MRT0-t ratio Cyp2d+I/Control ([1]; Cyp1a2-KO mice): 0.80 | MRT0-∞ ratio Cyp2d+I/Control ([1]; Cyp1a2-KO mice): 0.76 | T1/2 ratio Cyp2d+I/Control ([1]; Cyp1a2-KO mice): 0.83 | Tmax ratio Cyp2d+I/Control ([1]; Cyp1a2-KO mice): 0.40 | Vd/F ratio Cyp2d+I/Control ([1]; Cyp1a2-KO mice): 0.30 | CL/F [1, 3]: 2.94 ± 0.34 mg/(hr*μmol/L)/kg | Vd/F [1, 3]: 15.44 ± 1.71 mg/(μmol/L)/kg | CL/F [1, 4]: 7.32 ± 1.60 mg/(hr*μmol/L)/kg | Vd/F [1, 4]: 51.03 ± 18.18 mg/(μmol/L)/kg | increase of AUC0-t by propranolol ([1]; KO + inhibitor vs KO + control): 129% | increase of Cmax by propranolol ([1]; KO + inhibitor vs KO + control): 295% | AUC0-t KO control/WT control ratio ([1]; KO control vs WT control): 0.89 | AUC0-∞ KO control/WT control ratio ([1]; KO control vs WT control): 0.89 | CL/F KO control/WT control ratio ([1]; KO control vs WT control): 1.18 | Cmax KO control/WT control ratio ([1]; KO control vs WT control): 0.56 | MRT0-t KO control/WT control ratio ([1]; KO control vs WT control): 1.14 | MRT0-∞ KO control/WT control ratio ([1]; KO control vs WT control): 1.16 | T1/2 KO control/WT control ratio ([1]; KO control vs WT control): 1.04 | Tmax KO control/WT control ratio ([1]; KO control vs WT control): 1.81 | Vd/F KO control/WT control ratio ([1]; KO control vs WT control): 1.28 | increase of AUC0-t by propranolol ([1]; WT + inhibitor vs WT + control): 304% | increase of Cmax by propranolol ([1]; WT + inhibitor vs WT + control): 177% | AUC0-t ratio Cyp2d+I/Control ([1]; WT mice): 4.04 | AUC0-∞ ratio Cyp2d+I/Control ([1]; WT mice): 4.01 | CL/F ratio Cyp2d+I/Control ([1]; WT mice): 0.30 | Cmax ratio Cyp2d+I/Control ([1]; WT mice): 2.78 | MRT0-t ratio Cyp2d+I/Control ([1]; WT mice): 1.10 | MRT0-∞ ratio Cyp2d+I/Control ([1]; WT mice): 1.04 | T1/2 ratio Cyp2d+I/Control ([1]; WT mice): 0.76 | Tmax ratio Cyp2d+I/Control ([1]; WT mice): 0.91 | Vd/F ratio Cyp2d+I/Control ([1]; WT mice): 0.26 | increase of AUC of DLX by propranolol ([1]; WT mice): 3 folds | CL/F [1, 5]: 1.88 ± 0.60 mg/(hr*μmol/L)/kg | Vd/F [1, 5]: 10.27 ± 5.02 mg/(μmol/L)/kg | CL/F ([1]; WT mice, control (vehicle)): 6.19 ± 0.97 mg/(hr*μmol/L)/kg | Vd/F ([1]; WT mice, control (vehicle)): 39.87 ± 9.28 mg/(μmol/L)/kg | AUC(0-inf) ([1]; Cyp1a2-KO): 1.89 ± 0.39 µM·h | AUC(0-t) [1, 6]: 4.23 ± 0.56 µM·h | AUC(0-t) [1, 7]: 1.85 ± 0.39 µM·h | MRT last [1, 6]: 4.61 ± 0.29 h | MRT last [1, 7]: 5.73 ± 0.22 h | MRT inf [1, 6]: 4.83 ± 0.27 h | MRT inf [1, 7]: 6.39 ± 0.26 h | half-life ([1]; Cyp1a2-KO, T1/2, Cyp1a2-KO mice, Cyp2d+I (propranolol 30 mg/kg 16 h before)): 3.66 ± 0.24 h | half-life ([1]; Cyp1a2-KO, T1/2, Cyp1a2-KO mice, control (vehicle)): 4.43 ± 0.64 h | AUC(0-inf) [1]: 2.12 ± 0.4 µM·h | AUC(0-t) [1, 5]: 8.45 ± 2.46 µM·h | AUC(0-t) ([1]; WT mice, control (vehicle)): 2.09 ± 0.41 µM·h | Cmax [1, 3]: 790 ± 210 nM | Cmax [1, 4]: 200 ± 20 nM | Cmax [1, 5]: 1000 ± 210 nM | Cmax ([1]; WT mice, control (vehicle)): 360 ± 50 nM | MRT last [1, 5]: 5.51 ± 0.16 h | MRT last ([1]; WT mice, control (vehicle)): 5.02 ± 0.18 h | MRT inf [1, 5]: 5.75 ± 0.21 h | MRT inf ([1]; WT mice, control (vehicle)): 5.52 ± 0.34 h | half-life ([1]; T1/2, WT mice, Cyp2d+I (propranolol 30 mg/kg 16 h before)): 3.32 ± 0.52 h | half-life ([1]; T1/2, WT mice, control (vehicle)): 4.28 ± 0.41 h | Tmax [1, 3]: 1 ± 0.35 h | Tmax [1, 4]: 2.5 ± 0.5 h | Tmax [1, 5]: 1.25 ± 0.25 h | Tmax ([1]; WT mice, control (vehicle)): 1.38 ± 0.38 h | AUC(0-inf) (Cyp2d; Cyp1a2-KO): 4.27 ± 0.57 µM·h | AUC(0-inf) (Cyp2d): 8.5 ± 2.45 µM·h | decrease of DLX level in liver [2, 8]: 48% | decrease of DLX level in lung [2, 8]: 31% | increase of DLX level in kidney [2, 8]: 62% | increase of DLX levels in brain and testis [2, 8]: around 25% | increase of DLX level in liver [2, 9]: 3 folds | increase of DLX levels in other tissues (than liver) [2, 9]: around 1.5 folds | elevation of DLX level in liver by Cyp2d inhibitor ([2]; KO mice (discussion)): 4.0 folds | increase of DLX level in kidney by Cyp2d inhibitor ([2]; KO mice (discussion)): 3.9 folds | increase of DLX level in kidney [2, 10]: Three-fold | increase of DLX levels in epididymis, testis and brain [2, 10]: 1–2 folds | increase of DLX levels in liver and spleen [2, 10]: around 90% | elevation of DLX level in liver by Cyp2d inhibitor ([2]; WT mice (discussion)): 1.9 folds | increase of DLX level in kidney by Cyp2d inhibitor ([2]; WT mice (discussion)): 2.5 folds
SMILES: CNCC[C@H](Oc1cccc2ccccc12)c1cccs1 [DLX, (3S)-N-methyl-3-(1-naphthyloxy)-3-(2-thienyl)propan-1-amine]

increase of metabolite AUC by propranolol ([1]; KO mice): 73% | increase of metabolite AUC by propranolol ([1]; WT mice): 103% | increase of metabolite abundance in kidney by Cyp2d inhibitor ([2]; WT + inhibitor vs WT + control, or KO + inhibitor vs KO + control): over 65%
SMILES: O=S(=O)(O)Oc1cccc2ccccc12 [M28, 1-naphthol sulfate]
